Compound activity as filed in PubChem.
Fh CTSL1 inh – blocks F. hepatica cathepsin L1 in PFM18AAP counter-screen. inhibition, % at 5.96 µM. actives 0.49% (n = 300,000). AID 1906. recombinant F. hepatica cathepsin L1, Z-Leu-Arg-MCA fluorescence;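 active = inhibition above the mean of all tested compounds plus 3 SD, set per screening campaign, cut at about 17% in these data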
PRMT1 inh – blocks human protein arginine methyltransferase 1; inhibition, % at 2.79 µM; Q99873; recombinant PRMT1, activity-based probe fluorescence polarization; actives 1.3% (n = 370,000);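 active = inhibition above about 21% made by adding two undisclosed values, limit read from the data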
Target sequence (Q99873 whole entry, looked up): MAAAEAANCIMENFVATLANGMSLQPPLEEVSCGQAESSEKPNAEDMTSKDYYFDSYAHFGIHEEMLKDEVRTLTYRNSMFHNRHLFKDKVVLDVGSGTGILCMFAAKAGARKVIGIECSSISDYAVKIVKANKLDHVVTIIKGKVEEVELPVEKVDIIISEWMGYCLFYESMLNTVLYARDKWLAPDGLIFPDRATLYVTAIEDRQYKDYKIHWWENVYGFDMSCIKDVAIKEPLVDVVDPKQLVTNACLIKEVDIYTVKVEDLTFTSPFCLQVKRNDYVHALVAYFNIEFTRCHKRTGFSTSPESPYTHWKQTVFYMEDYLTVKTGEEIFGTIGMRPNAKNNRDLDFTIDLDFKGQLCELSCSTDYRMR
TDP2 absorb – blocks human TDP2 phosphodiesterase activity | recombinant TDP2, T5PNP hydrolysis, p-nitrophenol absorbance 415 nm | inhibition, % at 12.8 µM | actives 0.34% (n = 370,000);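 active = inhibition above the mean of all tested compounds plus 3 SD, set per campaign, cut at about 25% in these data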
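test system = human TDP2 enzyme | input = TDP2 enzyme at 120 nM final | medium = 50 mM Tris-HCl pH 7.5 with Mg2+, KCl, DTT, BSA | also added = T5PNP substrate, 5 mM | times = 2 h at 37 °C | technique = epi absorbance | benchmarks = high control without enzyme, low control DMSO plus TDP2 | replication = each compound tested once, singlicate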
PAD4 FP inh – PAD4 (human) enzyme inhibition; Q9UM07; recombinant PAD4, RCA probe fluorescence polarization; actives 0.41% (n = 330,000); AID 485272; inhibition, % at 6.36 µM;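 active = percent inhibition above a cutoff equal to the mean of all tested compounds plus 3 SD, cut at about 15% in these data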
GSTO1 counter – counter-screen for RBBP9 inhibitors: inhibitors of human GSTO1. P78417. recombinant GSTO1, activity-based probe fluorescence polarization. inhibition, % at 5.96 µM. actives 1.1% (n = 300,000). AID 1974;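 active = inhibition above the campaign mean inhibition plus 3 SD, cut at about 35% in these data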
Target sequence (P78417 whole entry, looked up): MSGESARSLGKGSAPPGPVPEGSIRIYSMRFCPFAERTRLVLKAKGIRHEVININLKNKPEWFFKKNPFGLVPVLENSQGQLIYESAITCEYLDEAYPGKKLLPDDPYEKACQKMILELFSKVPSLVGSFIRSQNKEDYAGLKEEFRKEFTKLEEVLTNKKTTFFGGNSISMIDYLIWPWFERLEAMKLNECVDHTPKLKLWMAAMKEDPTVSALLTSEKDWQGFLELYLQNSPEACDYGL
PRMT1 confirm – PRMT1 (human) inhibition, FP confirmation | inhibition, % at 2.79 µM | recombinant His-PRMT1, activity-based probe fluorescence polarization | shares compounds with PRMT1 inh | actives 42% (n = 3,300);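 active = mean inhibition across replicates above the hit cutoff derived for the earlier primary screen, cut at about 22% in these data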
Of the large screens only hits and unclear results are named; the others gave an inactive call (follow-up assays come after a bar, where shown). A selection: hits, their analogues and other compounds. The true share with any hit is near 2.5%.

COc1ccccc1NC(=O)CSc1sc2c(O)cc(=O)[nH]c2c1C#N	PRMT1 inh 27 | PRMT1 confirm inactive
CCC(CO)Nc1cccc2c1S(=O)(=O)N(Cc1cn(Cc3ccc(F)cc3)nn1)Cc1ccccc1O2 (centres undefined)	none (no result: Fh CTSL1 inh, PAD4 FP inh, GSTO1 counter)
COc1ccc2c(c1)CSC(c1ccccc1)C2=O (centres undefined)	PRMT1 inh 53 (no result: Fh CTSL1 inh, PAD4 FP inh, GSTO1 counter) | PRMT1 confirm 30
Cc1ccc(OCCC(=O)OCC(=O)Nc2ccc3c(c2)OCCO3)cc1	PRMT1 inh 32 | PRMT1 confirm inactive
Cc1ccc(-c2cc(C(=O)Nc3cccc(S(=O)(=O)N(C)C)c3)c3ccccc3n2)o1	PRMT1 inh 49.6 | PRMT1 confirm 55.7
Cc1c(NC(=O)CC(O)(C(F)(F)F)C(F)(F)F)c(=O)n(-c2ccccc2)n1C	none
Cc1ccc(N2C(=O)[C@@H]3[C@H](C2=O)[C@H]2C=CC=NN2[C@@H]3C(=O)Nc2ccccc2)cc1	none
Cc1ccc(/C=C2/NC(=O)N(Cc3ccccc3)C2=O)o1	PRMT1 inh 66 | PRMT1 confirm inactive
C[C@H]1[C@@H](NCC2CCCCC2)CC[C@@]23CCCN2C(=O)CCC[C@@H]13	none (no result: Fh CTSL1 inh, PAD4 FP inh, GSTO1 counter)
Cc1ccc(-c2cc(C(=O)N3CC(C)CC(C)C3)c3ccccc3n2)o1 (centres undefined)	PRMT1 inh 64.2 | PRMT1 confirm 29.2
COC(=O)[C@]12C[C@H](CC(=O)NCCCN3CCCC3=O)C(=O)N(Cc3ccc(Cl)cc3Cl)C1=C[C@H](C(C)C)O[C@@H]2C1CC1	none (no result: Fh CTSL1 inh, PAD4 FP inh, GSTO1 counter)
Cc1ccc2ccccc2[n+]1CCCS(=O)(=O)[O-]	none
COC(=O)c1cccc(N2CCCC2=O)c1	none
CCOC(=O)C1CCN(C(=O)c2ccc(C)o2)CC1	none (no result: Fh CTSL1 inh, GSTO1 counter)
COc1ccc(-n2nc3ccc(NS(C)(=O)=O)cc3n2)cc1Cl	none
Cc1sc(NC(=O)c2ccccc2)c(C(=O)c2ccccc2)c1C	PRMT1 inh 30 | PRMT1 confirm inactive
COc1cc(N)c(Cl)cc1C(=O)OCC(=O)NCC1CCCCC1	PRMT1 inh 34 (no result: Fh CTSL1 inh, GSTO1 counter) | PRMT1 confirm inactive
C=C1c2cccc(O)c2C(=O)C2C(=O)[C@]3(O)C(=O)C(C(N)=O)C(=O)[C@@H](N(C)C)[C@@H]3[C@@H](O)[C@H]12 (some centres undefined)	PRMT1 inh 61.5 (no result: Fh CTSL1 inh, GSTO1 counter) | PRMT1 confirm 22.5
CC(=O)c1coc2c1cc(O)c1ccccc12	none
CC1CCN(C2CC(=O)N(c3ccccc3)C2=O)CC1 (centres undefined)	PRMT1 inh 81.2 | PRMT1 confirm inactive
COC(=O)c1nn2c(C(F)(F)F)cc(-c3ccc(Br)o3)nc2c1Br	PRMT1 inh 30 | PRMT1 confirm inactive
S=c1nc(-c2cc(Cl)ccc2Cl)[nH][nH]1	PRMT1 inh 56 | PRMT1 confirm 47
COC(=O)[C@]12C[C@H](CC(=O)N3CCN(C(=O)c4ccco4)CC3)C(=O)N(Cc3ccco3)C1=C[C@H](C(C)C)O[C@@H]2C1CC1	none (no result: Fh CTSL1 inh, PAD4 FP inh, GSTO1 counter)
COc1ccc(NC(=O)CSc2sc3c(O)cc(=O)[nH]c3c2C#N)c(OC)c1	PRMT1 inh 66 | PRMT1 confirm inactive
CCOc1ccc(N=C2NC(=O)S/C2=C\c2ccc(Cl)cc2)cc1	none
Cc1cc(C)cc(N(CC(=O)NC2CCC(C)CC2)S(=O)(=O)c2cccs2)c1 (centres undefined)	none (no result: Fh CTSL1 inh, PAD4 FP inh, GSTO1 counter)
CC[n+]1c(/C=C2/C=C(C)CC(C)C2)sc2ccccc21 (centres undefined)	PRMT1 inh 28 | PRMT1 confirm inactive
CCCCN1C(=O)N2Cc3ccc(C)cc3C2CS1(=O)=O (centres undefined)	none (no result: Fh CTSL1 inh, PAD4 FP inh, GSTO1 counter)
COc1cc(-c2cc(C(=O)Nc3cccc(S(=O)(=O)N(C)C)c3)c3ccccc3n2)cc(OC)c1OC	none
Cc1ccc(N2C(=O)CS/C2=N\C(=S)Nc2ccccc2)cc1	PRMT1 inh 28 | PRMT1 confirm inactive
O=C(NC(=S)Nc1cccc(S(=O)(=O)NC2=NCCC2)c1)c1cc(-c2ccco2)nc2ccccc12	PRMT1 inh 31.9 | PRMT1 confirm inactive
C[C@@H]1CN([C@@H](C)CN(C)C)C(=O)c2cc(NC(=O)Nc3ccccc3)ccc2O[C@@H](C)CCCCO[C@H]1CN(C)S(=O)(=O)c1ccc(F)cc1	none (no result: Fh CTSL1 inh, PAD4 FP inh, GSTO1 counter)
O=C(NCc1ccco1)C1CC(=O)N(CCc2ccccc2)C1 (centres undefined)	none
COc1cccc(NC(=O)CN(C)C(=O)c2cc(-c3ccc(C)o3)nc3ccccc23)c1	PRMT1 inh 50.8 (no result: Fh CTSL1 inh, GSTO1 counter) | PRMT1 confirm inactive
O=C(NC1CC1)c1cc(=S)[nH]c2ccccc12	PRMT1 inh 39 (no result: Fh CTSL1 inh, GSTO1 counter) | PRMT1 confirm inactive
COc1ccc(CC(=O)n2[nH]c(=O)ccc2=O)cc1OC	PRMT1 inh 75 | PRMT1 confirm 96
Oc1ccc2ccccc2c1CNc1cnc2ccccc2c1	PRMT1 inh 42.9 | PRMT1 confirm 29.4
C[C@@H]1CCN(C2CC2)S(=O)(=O)c2c(cccc2N2CC[C@H](O)C2)O1	none (no result: Fh CTSL1 inh, PAD4 FP inh, GSTO1 counter)
O=C(O)CCC(=O)Nc1ccc(N2CCCCCC2)cc1	PRMT1 inh 31 | PRMT1 confirm inactive
Cc1ccc(C(=O)Nc2sc(C)c(C)c2C(=O)c2ccccc2)cc1	PRMT1 inh 51 | PRMT1 confirm inactive
Cn1nnnc1Sc1ncnc2scc(-c3ccc(Cl)cc3)c12	none (no result: Fh CTSL1 inh, GSTO1 counter)
CCC1(c2ccccc2)NC(=O)N(CC(=O)Nc2ccc(OC)nc2)C1=O (centres undefined)	PRMT1 inh 58 | PRMT1 confirm 55
CCNc1nc(NCC)nc(N(C#N)CCOc2ccccc2)n1	none
COC(=O)c1ccc(-n2c(C)ccc2-c2ccccc2)cc1	PRMT1 inh 26 | PRMT1 confirm inactive
Cc1ccc(/C=C/C(=O)OCc2nc(N)nc(Nc3ccccc3C)n2)o1	PRMT1 inh 34 | PRMT1 confirm inactive
CCC(=O)N(C)/C=C1\Sc2ccccc2C1=O	PRMT1 inh 56 | PRMT1 confirm 45
COc1ccc(C(=O)NCc2nnc(SCC(=O)c3ccccc3)o2)cc1	none
CCCC1CCC2(CCCN2CCOC(=O)Nc2ccccc2)CC1 (centres undefined)	none (no result: Fh CTSL1 inh, PAD4 FP inh, GSTO1 counter)
NNS(=O)(=O)c1ccc(N2CCCC2=O)c([N+](=O)[O-])c1	PRMT1 inh 82 | PRMT1 confirm 55
COc1ccc(C(=O)/C=C2\Sc3ccccc3N2C)cc1	none
COc1cc(CNCc2ccncc2)cc(Br)c1OCc1ccccc1F	none
Cc1cc2cc3c(cc2n2c(SCC(=O)Nc4nc(-c5ccccc5)cs4)nnc12)OCO3	none (no result: Fh CTSL1 inh, PAD4 FP inh, GSTO1 counter)
Cc1ccc(NC(=O)CSc2ccc3nnc(-c4ccccn4)n3n2)cc1	none
COc1ccc(-n2c(C)ccc2-c2ccccc2)cn1	PRMT1 inh 56 | PRMT1 confirm inactive
COc1ccc(O)c(C2=Nc3ccccc3N=C(c3cccs3)C2)c1	none
CC(C)C[C@@H]1COc2cc(Br)ccc2S(=O)(=O)N1Cc1cn(CCC2OCCCO2)nn1	none (no result: Fh CTSL1 inh, PAD4 FP inh, GSTO1 counter)
CN(CCO)c1nc(N)c2c(N)nc3c(c2c1C#N)CC(=O)N3Cc1cccs1	PRMT1 inh 27 | PRMT1 confirm inactive
